Assay results from ChEMBL document CHEMBL2384906, “Biological activity, design, synthesis and structure activity relationship of some novel derivatives of curcumin containing sulfonamides” (Eur J Med Chem, 2013).
Converted amounts (≈) assume the structure as drawn. The source made the active and inactive calls. The rule behind the calls is not given here.

How the values were obtained:
Staphylococcus aureus [1] = experiment: Antimicrobial activity against Staphylococcus aureus ATCC 11632 assessed as diameter of inhibition zone at 80 uM after 24 hrs by Kirby -Baur disc diffusion method; type: functional
How it was run: (§1)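 Kirby-Bauer disc diffusion was used. Acetone stocks (160 µM) were serially doubled down to 80, 40 and 20 µM. 4 µL of each went onto 5 mm sterile paper discs, which were dried 30 min at 50 °C. Inoculum was 1.5 × 10⁸ CFU/mL diluted to 3 × 10² CFU/mL, and 50 µL was spread on Mueller-Hinton agar. After 24 h at 37 °C the inhibition-zone diameter was measured. Ciprofloxacin served as positive control.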

QG-56 = experiment: Cytotoxicity against human QG56 cells after 24 hrs by MTT assay; type: functional, cell-based
How it was run: (§2)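 The MTT assay seeded 5 × 10⁴ cells per well and grew them 24 h in RPMI 1640 with compound at 2.5–200 µM. Medium without cells was the blank and adriamycin the positive control. MTT was added for 4 h at 37 °C, formazan was solubilised, and absorbance was read at 570 nm. IC50 is the concentration that cuts viability 50% against untreated cells.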

Mus musculus = experiment: Antiinflammatory activity in mouse assessed as inhibition of carrageenan-induced increase in paw volume at 200 mg/kg administered 1 hr prior to carrageenan challenge measured after 3 hrs relative to control; type: functional
How it was run: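 Mice were fasted 2 h and placed in groups of five. Controls received saline i.p. Phenylbutazone was given at 100 mg/kg i.p., curcumin at 200 mg/kg i.p., and derivatives at 200 mg/kg. After 1 h, 0.1 mL of 1% carrageenan in saline was injected subplantar into the right hind paw. Paw volume was followed by plethysmometer for 3 h, and % inhibition was calculated as (Vc − Vt)/Vc × 100.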

Curvularia lunata [2] = experiment: Antifungal activity against Curvularia lunata MTCC 581 after 48 hrs; type: functional; details: MTCC 581, 48 h
Trichoderma viride [3] = experiment: Antifungal activity against Trichoderma viride MTCC 1107 assessed as zone of inhibition at 40 uM after 48 hrs by disc diffusion method; type: functional; details: for zone of inhibition at 40 µM: MTCC 1107, 48 h, read-out: IZ
How it was run: (§3)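 Spores from 4-day potato dextrose agar cultures, suspended in sterile water at 1.5 × 10⁵ CFU/mL. 0.2 mL was spread on potato dextrose agar. 5 mm filter-paper discs soaked with test compound were laid on the lawn. Incubation was 48 h at 28 °C, then the inhibition zone was measured in mm. Fluconazole was the positive control and acetone the negative control.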

Trichoderma viride [4] = experiment: Antifungal activity against Trichoderma viride MTCC 1107 assessed as zone of inhibition at 20 uM after 48 hrs by disc diffusion method; type: functional; how it was run: as §3
Curvularia lunata [5] = experiment: Antifungal activity against Curvularia lunata MTCC 581 assessed as zone of inhibition at 80 uM after 48 hrs by disc diffusion method; type: functional; details: MTCC 581, 48 h, read-out: IZ; how it was run: as §3
Staphylococcus aureus [6] = experiment: Antimicrobial activity against Staphylococcus aureus ATCC 11632 after 24 hrs by broth micro serial dilution method; type: functional
How it was run: (§4)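 This was broth microdilution in autoclaved Mueller-Hinton broth. 150 µL of compound per well was serially diluted […], and 50 µL of test organism was added. Plates were incubated 24 h at 37 °C and optical density was read.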

Aspergillus niger [7] = experiment: Antifungal activity against Aspergillus niger MTCC 1108 after 48 hrs; type: functional
Escherichia coli [8] = experiment: Antimicrobial activity against Escherichia coli ATCC 35218 after 24 hrs by broth micro serial dilution method; type: functional; how it was run: as §4
Bacillus cereus [9] = experiment: Antimicrobial activity against Bacillus cereus MTCC 7350 after 24 hrs by broth micro serial dilution method; type: functional; how it was run: as §4
Salmonella typhi [10] = experiment: Antimicrobial activity against Salmonella typhi ATCC 23564 assessed as diameter of inhibition zone at 80 uM after 24 hrs by Kirby -Baur disc diffusion method; type: functional; details: for diameter of the inhibition zone (DIZ): Salmonella enterica subsp. enterica serovar Typhi
Aspergillus flavus [11] = experiment: Antifungal activity against Aspergillus flavus MTCC 1021 after 48 hrs; type: functional
HeLa = experiment: Cytotoxicity against human HeLa cells after 24 hrs by MTT assay; type: functional, cell-based; how it was run: as §2
Escherichia coli [12] = experiment: Antimicrobial activity against Escherichia coli ATCC 35218 assessed as diameter of inhibition zone at 80 uM after 24 hrs by Kirby -Baur disc diffusion method; type: functional; how it was run: as §1
HepG2 = experiment: Cytotoxicity against human HepG2 cells after 24 hrs by MTT assay; type: functional, cell-based; how it was run: as §2
Trichoderma viride [13] = experiment: Antifungal activity against Trichoderma viride MTCC 1107 after 48 hrs; type: functional; details: MTCC 1107, 48 h
Pseudomonas aeruginosa [14] = experiment: Antimicrobial activity against Pseudomonas aeruginosa ATCC 15499 after 24 hrs by broth micro serial dilution method; type: functional; how it was run: as §4
Curvularia lunata [15] = experiment: Antifungal activity against Curvularia lunata MTCC 581 assessed as zone of inhibition at 40 uM after 48 hrs by disc diffusion method; type: functional; details: for zone of inhibition at 40 µM: MTCC 581, 48 h, read-out: IZ; how it was run: as §3
Curvularia lunata [16] = experiment: Antifungal activity against Curvularia lunata MTCC 581 assessed as zone of inhibition at 20 uM after 48 hrs by disc diffusion method; type: functional; how it was run: as §3
Pseudomonas aeruginosa [17] = experiment: Antimicrobial activity against Pseudomonas aeruginosa ATCC 15499 assessed as diameter of inhibition zone at 80 uM after 24 hrs by Kirby -Baur disc diffusion method; type: functional; how it was run: as §1
Bacillus cereus [18] = experiment: Antimicrobial activity against Bacillus cereus MTCC 7350 assessed as diameter of inhibition zone at 80 uM after 24 hrs by Kirby -Baur disc diffusion method; type: functional; how it was run: as §1
Aspergillus flavus [19] = experiment: Antifungal activity against Aspergillus flavus MTCC 1021 assessed as zone of inhibition at 80 uM after 48 hrs by disc diffusion method; type: functional; how it was run: as §3
Salmonella typhi [20] = experiment: Antimicrobial activity against Salmonella typhi ATCC 23564 after 24 hrs by broth micro serial dilution method; type: functional
Trichoderma viride [21] = experiment: Antifungal activity against Trichoderma viride MTCC 1107 assessed as zone of inhibition at 80 uM after 48 hrs by disc diffusion method; type: functional; details: MTCC 1107, 48 h, read-out: IZ; how it was run: as §3
Aspergillus niger [22] = experiment: Antifungal activity against Aspergillus niger MTCC 1108 assessed as zone of inhibition at 80 uM after 48 hrs by disc diffusion method; type: functional; how it was run: as §3
HCT-116 = experiment: Cytotoxicity against human HCT116 cells after 24 hrs by MTT assay; type: functional, cell-based; how it was run: as §2
Salmonella typhi [23] = experiment: Antimicrobial activity against Salmonella typhi ATCC 23564 assessed as diameter of inhibition zone at 40 uM after 24 hrs by Kirby -Baur disc diffusion method; type: functional; details: Salmonella enterica subsp. enterica serovar Typhi
Salmonella typhi [24] = experiment: Antimicrobial activity against Salmonella typhi ATCC 23564 assessed as diameter of inhibition zone at 20 uM after 24 hrs by Kirby -Baur disc diffusion method; type: functional; details: Salmonella enterica subsp. enterica serovar Typhi
[25] = Salmonella enterica subsp. enterica serovar Typhi
[26] = Salmonella enterica, ATCC 23564, 24 h

Row | SMILES | diameter of the inhibition zone (DIZ) (Staphylococcus aureus [1]) | MIC (Curvularia lunata [2]) [µM] | zone of inhibition at 80 µM (Curvularia lunata [5]) [mm] | MIC (Staphylococcus aureus [6]) | MIC (Aspergillus niger [7]) | MIC (Escherichia coli [8]) | MIC (Bacillus cereus [9]) | diameter of the inhibition zone (DIZ) (Salmonella typhi [10]) | diameter of the inhibition zone (DIZ) (Escherichia coli [12]) | MIC (Trichoderma viride [13]) [µM] | MIC (Pseudomonas aeruginosa [14]) | diameter of the inhibition zone (DIZ) (Pseudomonas aeruginosa [17]) | diameter of the inhibition zone (DIZ) (Bacillus cereus [18]) | inhibition zone (IZ) (Aspergillus flavus [19]) | MIC (Salmonella typhi [20]; [25]) | zone of inhibition at 80 µM (Trichoderma viride [21]) [mm] | inhibition zone (IZ) (Aspergillus niger [22]) | MIC (Escherichia coli [8]; ATCC 35218, 24 h) [µM] | MIC (Salmonella typhi [20]; [26]) [µM] | further results
1 | COc1cc(/C=C/c2nn(-c3ccccc3)c(/C=C/c3ccc(O)c(OC)c3)c2/N=N/c2ccc(S(N)(=O)=O)cc2)ccc1O | inactive | > 80 | 11 | inactive | inactive | inactive | inactive | inactive | inactive | 80 (≈ 49.9 µg/mL) | inactive | inactive | inactive | inactive | inactive | 11 | inactive |  |  | IC50 (QG-56): > 100 µM; inhibition in vivo at 200 mg/kg (Mus musculus): 22.5%; zone of inhibition at 40 µM (Trichoderma viride [3]): 10 mm; inhibition zone (IZ) (Trichoderma viride [4]): inactive; MIC (Aspergillus flavus [11]): inactive; IC50 (HeLa): > 100 µM; IC50 (HepG2): Not Active; zone of inhibition at 40 µM (Curvularia lunata [15]): 10 mm; inhibition zone (IZ) (Curvularia lunata [16]): inactive; IC50 (HCT-116): Not Active
2 | COc1ccc(NS(=O)(=O)c2ccc(N)cc2)nn1 [SULFAMETHOXYPYRIDAZINE] | inactive |  |  |  |  |  |  | inactive | inactive |  |  | inactive | inactive |  |  |  |  | > 160 | > 160 | MIC (Staphylococcus aureus [6]; ATCC 11632, 24 h): > 80 µM; MIC (Bacillus cereus [9]; MTCC 7350, 24 h): > 160 µM; MIC (Pseudomonas aeruginosa [14]; ATCC 15499, 24 h): > 160 µM
3 | COc1cc(/C=C/c2noc(/C=C/c3ccc(O)c(OC)c3)c2/N=N/c2ccc(S(N)(=O)=O)cc2)ccc1O | inactive | > 80 | 9 | inactive | inactive | inactive | inactive |  | inactive | > 80 | inactive | inactive | inactive | inactive |  | 11 | inactive |  | > 80 | IC50 (QG-56): Not Active; diameter of the inhibition zone (DIZ) (Salmonella typhi [23]): inactive; inhibition in vivo at 200 mg/kg (Mus musculus): 24.1%; inhibition zone (IZ) (Trichoderma viride [3]): inactive; inhibition zone (IZ) (Trichoderma viride [4]): inactive; zone of inhibition at 80 µM (Salmonella typhi [10]; Salmonella enterica, ATCC 23564, 24 h, read-out: DIZ): 11 mm; MIC (Aspergillus flavus [11]): inactive; IC50 (HeLa): Not Active; diameter of the inhibition zone (DIZ) (Salmonella typhi [24]): inactive; IC50 (HepG2): Not Active; inhibition zone (IZ) (Curvularia lunata [15]): inactive; inhibition zone (IZ) (Curvularia lunata [16]): inactive; IC50 (HCT-116): Not Active
4 | OC(Cn1cncn1)(Cn1cncn1)c1ccc(F)cc1F [FLUCONAZOLE] |  | 20 (≈ 6.13 µg/mL) | 28 |  | inactive |  |  |  |  | 20 (≈ 6.13 µg/mL) |  |  |  | inactive |  | 29 | inactive |  |  | zone of inhibition at 40 µM (Trichoderma viride [3]): 24 mm; zone of inhibition at 20 µM (Trichoderma viride [4]; MTCC 1107, 48 h, read-out: IZ): 21 mm; MIC (Aspergillus flavus [11]; MTCC 1021, 48 h): > 80 µM; zone of inhibition at 40 µM (Curvularia lunata [15]): 27 mm; zone of inhibition at 20 µM (Curvularia lunata [16]; MTCC 581, 48 h, read-out: IZ): 24 mm
5 | Nc1ccc(S(=O)(=O)Nc2ccccn2)cc1 [SULFAPYRIDINE] | inactive |  |  | inactive |  |  | inactive | inactive | inactive |  | inactive | inactive | inactive |  | inactive |  |  | > 160 |  | 
6 | Nc1ccc(S(N)(=O)=O)cc1 | inactive |  |  | inactive |  | inactive | inactive | inactive | inactive |  | inactive | inactive | inactive |  | inactive |  |  |  |  | 
7 | Cc1cc(C)nc(NS(=O)(=O)c2ccc(N)cc2)n1 [SULFAMETHAZINE] | inactive |  |  | inactive |  |  | inactive | inactive | inactive |  | inactive | inactive | inactive |  |  |  |  | > 160 | > 160 | 
8 | Cc1cc(NS(=O)(=O)c2ccc(N)cc2)no1 [SULFAMETHOXAZOLE] | inactive |  |  |  |  |  | inactive | inactive | inactive |  | inactive | inactive | inactive |  |  |  |  | > 160 | > 160 | MIC (Staphylococcus aureus [6]; ATCC 11632, 24 h): > 160 µM
